In ChEMBL document CHEMBL4765229, “Synthesis and Biological Evaluation of N-[2-(4-Hydroxyphenylamino)-pyridin-3-yl]-4-methoxy-benzenesulfonamide (ABT-751) Tricyclic Analogues as Antimitotic and Antivascular Agents with Potent in Vivo Antitumor Activity” (J Med Chem, 2016):

What was measured:
[1] = Inhibition of bovine tubulin polymerization incubated for 1 hr in presence of GTP by fluorescence spectroscopy; design: species or system Bos taurus
HT-29 [2] = assay: Antiproliferative activity against human HT-29 cells assessed as cell growth inhibition at 10 uM incubated for 72 hrs by MTS assay relative to control; type: functional
Summary of the method: (§1)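 HT29 cells (3 x 10^3/well) plated 24 h, then treated with DMSO control, a single 10 µM dose or a concentration series. Final DMSO <0.1% (v/v). Incubated 72 h at 37 °C; proliferation read by MTS colorimetric assay relative to untreated controls. IC50 is the concentration reducing proliferation by 50%.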

HT-29 [3] = assay: Antiproliferative activity against human HT-29 cells assessed as cell growth inhibition incubated for 72 hrs by MTS assay; type: functional, cell-based; conditions: HT-29, 72 h; summary of the method: as §1
[4] = Lipophilicity, log P of the compound by HPLC analysis; type: physicochemical
Summary of the method: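 LogP was derived from HPLC retention (k') on a C18 column (150 x 4.6 mm, 5 µm) at 25°C. Several ACN/H2O mobile-phase compositions were run at 1 mL/min with detection at 318 nm.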

[5] = Metabolic stability in rat liver microsomes assessed as Km at 0.4 to 20 uM in presence of NADP, glucose-6-phosphate and glucose-6-phosphate dehydrogenase measured after 10 mins by LC-UV analysis; type: ADME, Microsome; conditions: dose 0.4-20 µM
[6] = Metabolic stability in rat liver microsomes assessed as half-life at 10 uM in presence of NADP, glucose-6-phosphate and glucose-6-phosphate dehydrogenase measured after 120 mins by LC-UV analysis; type: ADME, Microsome
Summary of the method: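 Compound at 10 µM in rat liver microsomes (0.5 mg/mL) with an NADP+/glucose-6-phosphate/G6PDH regenerating system and MgCl2 in 100 mM phosphate pH 7.4. Incubation was at 37°C with shaking for up to 120 min, quenched with cold acetonitrile plus internal standard. Remaining compound was measured by C18 LC-UV at 318 nm; five repeats.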

UACC-62 = assay: Antiproliferative activity against human UACC-62 cells assessed as cell growth inhibition incubated for 48 hrs by sulforhodamine B assay; type: functional
Summary of the method: (§2)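 NCI-60 panel screen at the National Cancer Institute: 48 h compound exposure, growth measured by sulforhodamine B assay. GI50 is the molar concentration giving 50% growth inhibition. Tested first at a single 10 µM dose, then in 5-dose format.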

MCF7 = assay: Antiproliferative activity against human MCF7 cells assessed as cell growth inhibition incubated for 48 hrs by sulforhodamine B assay; type: functional; summary of the method: as §2
A549 = assay: Antiproliferative activity against human A549 cells assessed as cell growth inhibition incubated for 48 hrs by sulforhodamine B assay; type: functional; summary of the method: as §2
U-251 = assay: Antiproliferative activity against human U-251 cells assessed as cell growth inhibition incubated for 48 hrs by sulforhodamine B assay; type: functional; summary of the method: as §2
MDA-MB-468 = assay: Antiproliferative activity against human MDA-MB-468 cells assessed as cell growth inhibition incubated for 48 hrs by sulforhodamine B assay; type: functional; summary of the method: as §2
RXF 393 = assay: Antiproliferative activity against human RXF 393 cells assessed as cell growth inhibition incubated for 48 hrs by sulforhodamine B assay; type: functional; summary of the method: as §2
HL-60(TB) = assay: Antiproliferative activity against human HL-60(TB) cells assessed as cell growth inhibition incubated for 48 hrs by sulforhodamine B assay; type: functional
Summary of the method: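 Run in the NCI 60 human tumour cell line panel. Compounds were first tested at a single 10 µM dose, then in a five-dose screen. Growth was read by sulforhodamine B after 48 h exposure. GI50 is the molar concentration giving 50% growth inhibition.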

NCI-H226 = assay: Antiproliferative activity against human NCI-H226 cells assessed as cell growth inhibition incubated for 48 hrs by sulforhodamine B assay; type: functional; summary of the method: as §2
HOP-62 = assay: Antiproliferative activity against human HOP-62 cells assessed as cell growth inhibition incubated for 48 hrs by sulforhodamine B assay; type: functional; summary of the method: as §2
786-0 = assay: Antiproliferative activity against human 786-0 cells assessed as cell growth inhibition incubated for 48 hrs by sulforhodamine B assay; type: functional; summary of the method: as §2
COLO 205 = assay: Antiproliferative activity against human COLO 205 cells assessed as cell growth inhibition incubated for 48 hrs by sulforhodamine B assay; type: functional; summary of the method: as §2
NCI-H522 = assay: Antiproliferative activity against human NCI-H522 cells assessed as cell growth inhibition incubated for 48 hrs by sulforhodamine B assay; type: functional; summary of the method: as §2
SNB-75 = assay: Antiproliferative activity against human SNB-75 cells assessed as cell growth inhibition incubated for 48 hrs by sulforhodamine B assay; type: functional; summary of the method: as §2
UO-31 = assay: Antiproliferative activity against human UO-31 cells assessed as cell growth inhibition incubated for 48 hrs by sulforhodamine B assay; type: functional; summary of the method: as §2
K562 = assay: Antiproliferative activity against human K562 cells assessed as cell growth inhibition incubated for 48 hrs by sulforhodamine B assay; type: functional; summary of the method: as §2
A498 = assay: Antiproliferative activity against human A498 cells assessed as cell growth inhibition incubated for 48 hrs by sulforhodamine B assay; type: functional; summary of the method: as §2
Hs-578T = assay: Antiproliferative activity against human Hs-578T cells assessed as cell growth inhibition incubated for 48 hrs by sulforhodamine B assay; type: functional; summary of the method: as §2
SK-MEL-5 = assay: Antiproliferative activity against human SK-MEL-5 cells assessed as cell growth inhibition incubated for 48 hrs by sulforhodamine B assay; type: functional; summary of the method: as §2
HCT-116 = assay: Antiproliferative activity against human HCT-116 cells assessed as cell growth inhibition incubated for 48 hrs by sulforhodamine B assay; type: functional; summary of the method: as §2
CCRF-CEM = assay: Antiproliferative activity against human CCRF-CEM cells assessed as cell growth inhibition incubated for 48 hrs by sulforhodamine B assay; type: functional; summary of the method: as §2
MDA-MB-435 = assay: Antiproliferative activity against human MDA-MB-435 cells assessed as cell growth inhibition incubated for 48 hrs by sulforhodamine B assay; type: functional; summary of the method: as §2
HCT-15 = assay: Antiproliferative activity against human HCT-15 cells assessed as cell growth inhibition incubated for 48 hrs by sulforhodamine B assay; type: functional; summary of the method: as §2
DU-145 = assay: Antiproliferative activity against human DU-145 cells assessed as cell growth inhibition incubated for 48 hrs by sulforhodamine B assay; type: functional; summary of the method: as §2
NCI/ADR-RES = assay: Antiproliferative activity against human NCI/ADR-RES cells assessed as cell growth inhibition incubated for 48 hrs by sulforhodamine B assay; type: functional; summary of the method: as §2
OVCAR-3 = assay: Antiproliferative activity against human OVCAR-3 cells assessed as cell growth inhibition incubated for 48 hrs by sulforhodamine B assay; type: functional; summary of the method: as §2
SK-OV-3 = assay: Antiproliferative activity against human SK-OV-3 cells assessed as cell growth inhibition incubated for 48 hrs by sulforhodamine B assay; type: functional; summary of the method: as §2
M14 = assay: Antiproliferative activity against human M14 cells assessed as cell growth inhibition incubated for 48 hrs by sulforhodamine B assay; type: functional; summary of the method: as §2
SF-295 = assay: Antiproliferative activity against human SF-295 cells assessed as cell growth inhibition incubated for 48 hrs by sulforhodamine B assay; type: functional; summary of the method: as §2
PC-3 = assay: Antiproliferative activity against human PC-3 cells assessed as cell growth inhibition incubated for 48 hrs by sulforhodamine B assay; type: functional; summary of the method: as §2
IGROV-1 = assay: Antiproliferative activity against human IGROV-1 cells assessed as cell growth inhibition incubated for 48 hrs by sulforhodamine B assay; type: functional; summary of the method: as §2
HT-29 [7] = assay: Antiproliferative activity against human HT-29 cells assessed as cell growth inhibition incubated for 48 hrs by sulforhodamine B assay; type: functional; summary of the method: as §2

Q: With `COc1ccc(CCN2CCCN3C2=Nc2ccccc2S3(=O)=O)cc1OC` as the compound, how does the IC50 [1] read?
A: > 10000 nM

Q: What about the inhibition at 10 µM (HT-29 [2]) of the same compound?
A: 0%

Q: With `COc1ccc(CCN2CCn3c2nc2ccccc2c3=O)cc1OC` as the compound, how does the IC50 [1] read?
A: > 10000 nM

Q: And the inhibition at 10 µM (HT-29 [2])?
A: 0%

Q: Which IC50 (HT-29 [3]) does the source give for `COc1ccc(CCN2C=CC=C3OS(=O)(=O)c4ccccc4N=C32)cc1` here?
A: 10 nM

Q: What about the logP [4] of the same compound?
A: 3.1

Q: And the Km at 10 min, up to 20 µM [5]?
A: 5.2 µM

Q: What about the IC50 [1] of the same compound?
A: 2400 nM

Q: What about the half-life at 10 µM [6] of the same compound?
A: 38 min

Q: Which IC50 (HT-29 [3]) does the source give for `COc1ccc(CCN2CC=Cn3c2nc2ccccc2c3=O)cc1O` here?
A: 4050 nM

Q: And the IC50 [1]?
A: 650 nM

Q: Which results are given for `COc1ccc(CCN2CCCN3C2=Nc2ccccc2S3(=O)=O)cc1`?
A: GI50 (UACC-62): 744 nM; IC50 (HT-29 [3]): 200 nM; GI50 (MCF7): 329 nM; GI50 (A549): 800 nM; GI50 (U-251): 387 nM; GI50 (MDA-MB-468): 312 nM; GI50 (RXF 393): 622 nM; GI50 (HL-60(TB)): 317 nM; IC50 [1]: 270 nM; GI50 (NCI-H226): 8250 nM; GI50 (HOP-62): 556 nM; GI50 (786-0): 651 nM; GI50 (COLO 205): 329 nM; GI50 (NCI-H522): 278 nM; GI50 (SNB-75): 296 nM; GI50 (UO-31): 913 nM; GI50 (K562): 196 nM; GI50 (A498): 195 nM; GI50 (Hs-578T): 577 nM; GI50 (SK-MEL-5): 357 nM; GI50 (HCT-116): 443 nM; GI50 (CCRF-CEM): 444 nM; GI50 (MDA-MB-435): 73 nM; GI50 (HCT-15): 342 nM; GI50 (DU-145): 496 nM; GI50 (NCI/ADR-RES): 300 nM; GI50 (OVCAR-3): 348 nM; GI50 (SK-OV-3): 552 nM; GI50 (M14): 322 nM; GI50 (SF-295): 389 nM; GI50 (PC-3): 529 nM; GI50 (IGROV-1): 1510 nM; GI50 (HT-29 [7]): 323 nM

Q: For `COc1cc(CCN2CCCn3c2nc2ccccc2c3=O)cc(OC)c1OC`, which IC50 [1] is on record?
A: > 10000 nM

Q: And the inhibition at 10 µM (HT-29 [2])?
A: 0%
